Screening results from PubChem BioAssay.
TLR9-MyD88 block – inhibitors of human TLR9-MyD88 binding; inhibition, % at 4.98 µM; CHO BLA complementation TLR9-MyD88, CCF4 FRET ratio; AID 504734; 0.21% of 340,000 active;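 active = inhibition above the mean over all tested compounds plus 3 SD, cut at about 21% in these data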;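 note: 0% = DMSO only wells and 100% = clavulanate BLA inhibitor control wells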
Target sequence (Q99836 whole entry, looked up): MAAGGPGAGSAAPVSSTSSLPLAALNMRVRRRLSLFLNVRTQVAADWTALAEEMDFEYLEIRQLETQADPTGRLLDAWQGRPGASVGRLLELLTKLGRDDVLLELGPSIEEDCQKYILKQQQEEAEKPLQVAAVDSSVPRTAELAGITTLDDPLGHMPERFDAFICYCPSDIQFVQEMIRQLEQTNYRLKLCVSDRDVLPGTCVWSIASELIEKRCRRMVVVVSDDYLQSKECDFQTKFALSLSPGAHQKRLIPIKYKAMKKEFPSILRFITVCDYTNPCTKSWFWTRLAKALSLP
Target sequence (Q9NR96 whole entry, looked up): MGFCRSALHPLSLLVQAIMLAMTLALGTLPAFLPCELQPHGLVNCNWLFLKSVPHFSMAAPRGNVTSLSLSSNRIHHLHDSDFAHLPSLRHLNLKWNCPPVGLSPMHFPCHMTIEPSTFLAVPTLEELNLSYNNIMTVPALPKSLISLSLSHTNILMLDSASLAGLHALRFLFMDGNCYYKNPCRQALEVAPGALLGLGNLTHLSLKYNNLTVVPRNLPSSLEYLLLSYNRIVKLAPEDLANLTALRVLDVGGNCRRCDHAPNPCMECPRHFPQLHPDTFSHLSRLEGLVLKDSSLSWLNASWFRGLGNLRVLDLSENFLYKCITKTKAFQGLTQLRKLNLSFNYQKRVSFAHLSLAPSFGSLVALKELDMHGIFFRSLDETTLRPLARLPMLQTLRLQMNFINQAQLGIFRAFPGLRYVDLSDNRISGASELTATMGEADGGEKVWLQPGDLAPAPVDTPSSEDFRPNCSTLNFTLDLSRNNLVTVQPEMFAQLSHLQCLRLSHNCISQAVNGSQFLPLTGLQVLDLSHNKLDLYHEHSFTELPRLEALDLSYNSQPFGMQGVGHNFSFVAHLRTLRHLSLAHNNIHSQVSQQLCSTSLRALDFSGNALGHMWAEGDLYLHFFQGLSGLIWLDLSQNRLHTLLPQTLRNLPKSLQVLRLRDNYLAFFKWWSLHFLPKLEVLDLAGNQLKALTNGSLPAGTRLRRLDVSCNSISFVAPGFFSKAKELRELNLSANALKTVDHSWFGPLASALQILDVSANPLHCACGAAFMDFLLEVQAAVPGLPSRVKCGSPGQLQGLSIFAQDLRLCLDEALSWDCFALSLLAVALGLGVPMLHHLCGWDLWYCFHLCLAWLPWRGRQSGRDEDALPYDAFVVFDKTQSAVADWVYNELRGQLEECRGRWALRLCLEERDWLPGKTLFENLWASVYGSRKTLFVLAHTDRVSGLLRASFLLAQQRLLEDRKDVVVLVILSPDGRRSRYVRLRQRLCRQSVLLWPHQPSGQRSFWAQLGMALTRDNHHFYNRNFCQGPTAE
MC4R antag cAMP – antagonists of human melanocortin 4 receptor (MC4R) | P32245 | MC4R-expressing cells, MTII-stimulated cAMP, LANCE TR-FRET | inhibition, % at 6.5 µM | 0.48% of 360,000 active | AID 540295;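 active = inhibition above its plate's cutoff, the mean of tested wells on that plate plus 3 SD, cut at about 29% in these data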;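 note: 0% = Melanotan II alone and 100% = Melanotan II plus saturating MCL0020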
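system = U2OS cells with stable human MC4R expression | also added = Melanotan II challenge after compound preincubation | dosing = one concentration, 6.5 µM nominal | incubation = compound 30 min, challenge 1 h, detection 1 h | measured by = TR-FRET with Eu-cAMP and labeled anti-cAMP, 671 nm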
NOD2-RIPK2 inh – NOD2-RIPK2 protein interaction inhibition; CHO BLA complementation NOD2-RIPK2, CCF4 ratio; O43353; 0.38% of 360,000 active; AID 624267; inhibition, % at 4.98 µM; in the data active = inhibition above about 21%;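 note: 0% = vehicle only and 100% = reference blocker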
TLR4 MyD88 comp – TLR4-MyD88 interaction inhibition in cells. O00206+Q99836. HeLa CL3-4 TLR4/MyD88 BLA complementation, FRET ratio. inhibition, % at 8.4 µM. 0.18% of 200,000 active; in the data active = inhibition above about 25%;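 note: 0% = vehicle and 100% = reference inhibitor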
NTR1 agonist – NTR1 (human) agonism. activation, % at 20 µM. 0.17% of 330,000 active. P30989. NTR1-U2OS beta-arrestin-GFP spot imaging, agonist mode. AID 493036;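 active = activation at or above 40% of the spot to cytoplasm intensity ratio, with at least 20 cells analyzed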;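 note: 0% = DMSO without peptide and 100% = 100 nM NTR1 peptide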
MC4R ag barr – human MC4R agonism via beta-arrestin | activation, % at 8.9 µM | AID 540308 | P32245 | 0.98% of 360,000 active | U2OS MC4R beta-arrestin complementation, luminescence; percent of melanotan II response, DMSO zero;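 active = activation above a per-plate cutoff, the mean activation of sample wells on that plate plus 3 SD, cut at about 8% in these data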
TLR9-MyD88 cf – TLR9-MyD88 interaction inhibition, confirmation | inhibition, % at 4.98 µM | 51% of 680 active | CHO TLR9/MyD88 BLA complementation, CCF4 FRET ratio | AID 540250 | shares compounds with TLR9-MyD88 block;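 active = mean inhibition across three repeats above about 21% taken from the earlier screen, limit read from the data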;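 note: blue over green emission ratio reports constitutive TLR9 MyD88 association via BLA complementation; 0% = DMSO vehicle wells and 100% = clavulanate BLA inhibitor wells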
BLA counter – beta-lactamase reporter inhibition, counter-screen artifact; shares compounds with TLR9-MyD88 block; CHO-BLA cells, CCF4 FRET ratio, BLA reporter; inhibition, % at 4.98 µM; 7% of 680 active;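 active = mean inhibition above a 50% cutoff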;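 note: counterscreen of TLR9-MyD88 hits on CMV-driven BLA in CHO-K1 cells; 0% = DMSO alone and 100% = clavulanate blocking BLA; higher means less blue over green ratio so more BLA blockade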
TLR9 CHO tox – counter-screen for TLR9-MyD88 inhibitors: cytotoxicity in CHO cells | shares compounds with TLR9-MyD88 block | luminescence | inhibition, % at 4.98 µM | 39% of 680 active | AID 588336; in the data active = inhibition above about 11%
An asterisk follows results filed as active. In the library only some 1.9% were active in any assay of this set; here they are far more common.

How did COc1ccc(S(=O)(=O)N2CCNC(=O)C2)cc1Br do in these assays?
TLR9-MyD88 block: 22*; MC4R antag cAMP: -6; NOD2-RIPK2 inh: 6; TLR4 MyD88 comp: 14; NTR1 agonist: 1; MC4R ag barr: 0; TLR9-MyD88 cf: -3; BLA counter: 0; TLR9 CHO tox: 2

How did COc1ccc(C2C=C(c3ccccc3)Nc3nnnn32)cc1 (stereo not drawn) do in these assays?
TLR9-MyD88 block: 24*; MC4R antag cAMP: 0; NOD2-RIPK2 inh: -2; TLR4 MyD88 comp: 1; NTR1 agonist: 1; MC4R ag barr: 3; TLR9-MyD88 cf: 4; BLA counter: 1; TLR9 CHO tox: -1

How did Cc1cccc(NC(=O)CCN2C(=O)c3ccccc3S2(=O)=O)c1C do in these assays?
TLR9-MyD88 block: 21*; MC4R antag cAMP: 5; NOD2-RIPK2 inh: -15; NTR1 agonist: -2; MC4R ag barr: 0; TLR9-MyD88 cf: 4; BLA counter: 1; TLR9 CHO tox: -1

How did O=C(COC(=O)C(c1ccccc1)c1ccccc1)NCc1ccco1 do in these assays?
TLR9-MyD88 block: -3; MC4R antag cAMP: 9; NOD2-RIPK2 inh: -15; TLR4 MyD88 comp: 2; NTR1 agonist: -1; MC4R ag barr: -2

What do the screens show for `COc1ccc(C2=CC(c3ccc(C)cc3)n3nnnc3N2)cc1` (stereo not drawn)?
TLR9-MyD88 block: 26*; MC4R antag cAMP: 14; NOD2-RIPK2 inh: 27*; TLR4 MyD88 comp: 8; NTR1 agonist: 2; MC4R ag barr: 0; TLR9-MyD88 cf: 5; BLA counter: 7; TLR9 CHO tox: -2

Results for CCOC(=O)CCS(=O)(=O)c1nc(-c2ccccc2)cc(C(F)(F)F)n1 ?
TLR9-MyD88 block: 33*; MC4R antag cAMP: 16; NOD2-RIPK2 inh: 69*; TLR4 MyD88 comp: 24; NTR1 agonist: 0; MC4R ag barr: -3; TLR9-MyD88 cf: 39*; BLA counter: 13; TLR9 CHO tox: 97*

What do the screens show for `O=C(N/N=C/c1c(O)n(-c2ccc(Cl)cn2)c(=O)c2ccccc12)c1ccncc1`?
TLR9-MyD88 block: 21*; MC4R antag cAMP: 5; NOD2-RIPK2 inh: 14; TLR4 MyD88 comp: 13; NTR1 agonist: 1; MC4R ag barr: 1; TLR9-MyD88 cf: 8; BLA counter: 10; TLR9 CHO tox: -5

How did COCCN(C(=O)CNC(=O)c1ccco1)C(C(=O)NC1CCCC1)c1ccccc1F (stereo not drawn) do in these assays?
TLR9-MyD88 block: -2; MC4R antag cAMP: 6; NOD2-RIPK2 inh: -1; NTR1 agonist: 0; MC4R ag barr: 0

What do the screens show for `N#Cc1ccc(-c2ccco2)nc1SCC(=O)c1ccc(Cl)cc1`?
TLR9-MyD88 block: 28*; MC4R antag cAMP: 5; NOD2-RIPK2 inh: 15; TLR4 MyD88 comp: 30*; NTR1 agonist: 1; MC4R ag barr: 1; TLR9-MyD88 cf: 25*; BLA counter: 25; TLR9 CHO tox: 8

Results for O=C(Nc1nc2c(s1)CN(Cc1ccccc1)CC2)c1cccc(S(=O)(=O)N2CCc3ccccc32)c1 ?
TLR9-MyD88 block: 28*; MC4R antag cAMP: 18; NOD2-RIPK2 inh: 8; TLR4 MyD88 comp: 19; NTR1 agonist: 1; MC4R ag barr: -3; TLR9-MyD88 cf: 5; BLA counter: 6; TLR9 CHO tox: -2

What do the screens show for `Cc1ccc(S(=O)(=O)Nc2cccc3ncccc23)s1`?
TLR9-MyD88 block: 44*; MC4R antag cAMP: 5; NOD2-RIPK2 inh: 55*; TLR4 MyD88 comp: 19; NTR1 agonist: 22; MC4R ag barr: -4; TLR9-MyD88 cf: 20; BLA counter: 8; TLR9 CHO tox: 101*

What do the screens show for `C[C@@H]1CC[C@H]2C(=O)N3[C@@H](CC[C@@H](C)[C@@H]3c3ccc(Br)cc3)C(=O)N2[C@H]1c1ccc(Br)cc1`?
TLR9-MyD88 block: -5; MC4R antag cAMP: 17; NOD2-RIPK2 inh: -2; TLR4 MyD88 comp: 7; NTR1 agonist: 13; MC4R ag barr: -1

Results for Fc1ccccc1N1CCN(Cc2cc(-c3ccccc3)on2)CC1 ?
TLR9-MyD88 block: 21*; MC4R antag cAMP: -1; NOD2-RIPK2 inh: 8; NTR1 agonist: 0; MC4R ag barr: 1; TLR9-MyD88 cf: 1; BLA counter: 3; TLR9 CHO tox: 4

Results for Cc1cccc(-n2c(N)c(-c3nc4ccccc4n3C)c3nc4ccccc4nc32)c1 ?
TLR9-MyD88 block: 18; MC4R antag cAMP: 2; NOD2-RIPK2 inh: 14; TLR4 MyD88 comp: 21; NTR1 agonist: 0; MC4R ag barr: 3

Results for O=C(CSCCN1C(=O)c2ccccc2C1=O)Nc1ccc2ccccc2c1 ?
TLR9-MyD88 block: -1; MC4R antag cAMP: 9; NOD2-RIPK2 inh: -10; TLR4 MyD88 comp: 2; NTR1 agonist: -1; MC4R ag barr: 3

How did CCCC(=O)Nc1ccc2c(c1)nc(CCN1CCN(c3ccccn3)CC1)n2C do in these assays?
TLR9-MyD88 block: 27*; MC4R antag cAMP: 0; NOD2-RIPK2 inh: -5; NTR1 agonist: 2; MC4R ag barr: 0; TLR9-MyD88 cf: 2; BLA counter: 3; TLR9 CHO tox: 3

How did O=C(CCC(=O)OCc1ccc(C(=O)Oc2ccccc2)cc1)Nc1cccc2ccccc12 do in these assays?
TLR9-MyD88 block: -2; MC4R antag cAMP: 1; NOD2-RIPK2 inh: 2; TLR4 MyD88 comp: -13; NTR1 agonist: 0; MC4R ag barr: -2

How did O=C1[C@H]2[C@@H](C3CC3)N3C(=O)CN(Cc4ccccn4)C(=O)[C@@]3(Cc3ccccc3)[C@H]2C(=O)N1c1ccccc1 do in these assays?
TLR9-MyD88 block: 2; MC4R antag cAMP: 12; NOD2-RIPK2 inh: -1; NTR1 agonist: 0; MC4R ag barr: 0

What do the screens show for `Cc1nn(C)c(C)c1/C=N/NC(=O)CCn1nc(C)c([N+](=O)[O-])c1C`?
TLR9-MyD88 block: 28*; MC4R antag cAMP: 6; NOD2-RIPK2 inh: -1; TLR4 MyD88 comp: -4; NTR1 agonist: -1; MC4R ag barr: -1; TLR9-MyD88 cf: -2; BLA counter: 1; TLR9 CHO tox: -1

How did Cc1ccc(N2C(=O)Cc3ccccc3C2=O)cc1 do in these assays?
TLR9-MyD88 block: 22*; MC4R antag cAMP: 19; NOD2-RIPK2 inh: -4; NTR1 agonist: 1; MC4R ag barr: 0; TLR9-MyD88 cf: 42*; BLA counter: 40; TLR9 CHO tox: 0

What do the screens show for `O=C(NC(=S)NCCC1=CCCCC1)c1ccc(Br)o1`?
TLR9-MyD88 block: 0; MC4R antag cAMP: 0; NOD2-RIPK2 inh: -6; TLR4 MyD88 comp: 8; NTR1 agonist: 8; MC4R ag barr: 0

Results for O=C1NC[C@@H](CCCCN2C[C@H](Cc3ccccc3)N(CCc3ccc(O)cc3)C(=O)C2=O)N(CC2CCCCC2)C1=O ?
NOD2-RIPK2 inh: -15
